pIC50: −log10 of the molar value. Calls of active or inactive are those of the source. No cut-off for these calls is given here.
Assays:
[1] = tested on: Radical scavenging activity; assay: Antioxidant activity assessed as DPPH free radical scavenging activity incubated for 30 mins; type: functional
Procedure, shortened: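 Blois method, modified: 0.1 ml sample in ethanol (2.5–20 mg/mL) mixed with 4 ml 1.5 × 10^-5 M DPPH, kept dark at room temperature 30 min; absorbance at 520 nm used to calculate % radical scavenging.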

[2] = Solubility in DMSO; type: physicochemical
RAW264.7 [3] = assay: Cytotoxicity against mouse RAW264.7 cells assessed as change in cell viability at 50 ug/mL incubated for 24 hrs by MTT assay; type: cell-based; conditions: raw264.7, 24 h
Procedure, shortened: (§1)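 RAW264.7 (passage ≤20, DMEM/10% FBS) seeded 5 × 10^4 cells/well, exposed to compound 24 h; MTT (5 mg/ml stock) added 4 h, formazan dissolved in 0.04 N HCl/isopropyl alcohol, OD read at 570 and 630 nm.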

RAW264.7 [4] = assay: Cytotoxicity against mouse RAW264.7 cells assessed as change in cell viability at 25 ug/mL incubated for 24 hrs by MTT assay; type: cell-based; conditions: raw264.7, 24 h; procedure, shortened: as §1
RAW264.7 [5] = assay: Cytotoxicity against mouse RAW264.7 cells assessed as change in cell viability at 6 ug/mL incubated for 24 hrs by MTT assay; type: cell-based; conditions: raw264.7, 24 h; procedure, shortened: as §1
RAW264.7 [6] = assay: Cytotoxicity against mouse RAW264.7 cells assessed as change in cell viability at 12 ug/mL incubated for 24 hrs by MTT assay; type: cell-based; conditions: raw264.7, 24 h; procedure, shortened: as §1
RAW264.7 [7] = assay: Antiinflammatory activity in mouse RAW264.7 cells assessed as inhibition of LPS-induced nitric oxide production pre-treated for 30 mins before LPS stimulation measured 24 hrs post LPS challenge by Griess assay; type: functional, cell-based
Procedure, shortened: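 LPS 200 ng/mL for 24 h after 30 min pretreatment at various concentrations; cells seeded 5 × 10^5/well overnight at 37 °C in DMEM/10% FBS. Nitrite in medium read with Griess reagent (1% sulfanilamide, 0.1% N-1-naphthylenediamine dihydrochloride, 2.5% phosphoric acid), 10 min, absorbance 570 nm, quantified against sodium nitrite standard curve.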

RAW264.7 [8] = assay: Inhibition of iNOS mRNA expression in mouse RAW264.7 cells pre-treated for 30 mins before LPS stimulation measured 24 hrs post LPS challenge by RT-PCR; type: functional, cell-based
Procedure, shortened: (§2)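 Cells pretreated with compound 30 min, then LPS 200 ng/mL for 24 h; total RNA extracted with TRIzol, quality checked by 260/280 absorbance; iNOS and COX-2 mRNA assessed by RT-PCR with gene-specific primers.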

RAW264.7 [9] = assay: Inhibition of COX2 mRNA expression in mouse RAW264.7 cells at 50 ug/mL pre-treated for 30 mins before LPS stimulation measured 24 hrs post LPS challenge by RT-PCR; type: functional, cell-based; procedure, shortened: as §2

Row | SMILES | pIC50 [1] | also measured
1 | O=C1O[C@H]([C@@H](O)CO)C(O)=C1O [ASCORBIC ACID] | 6.39 | –
2 | Cc1c(/N=C/c2ccccc2C=O)c(=O)n(-c2ccccc2)n1C | 4.46 | –
3 | Cc1c(/N=C/c2ccc(O)cc2)c(=O)n(-c2ccccc2)n1C | 4.73 | –
4 | Cc1c(/N=C/c2ccc(Cl)cc2)c(=O)n(-c2ccccc2)n1C | 4.50 | –
5 | COc1ccc(/C=N/c2c(C)n(C)n(-c3ccccc3)c2=O)cc1 | 4.82 | –
6 | COc1cc(/C=N/c2c(C)n(C)n(-c3ccccc3)c2=O)cc(OC)c1O | 5.78 | –
7 | COc1ccc(/C=N/c2c(C)n(C)n(-c3ccccc3)c2=O)cc1C | 5.28 | –
8 | COc1ccc(/C=N/c2c(C)n(C)n(-c3ccccc3)c2=O)c(OC)c1 | 4.84 | –
9 | Cc1c(/N=C/c2ccccc2)c(=O)n(-c2ccccc2)n1C | 4.51 | –
10 | Cc1c(/N=C/c2ccc(O)cc2O)c(=O)n(-c2ccccc2)n1C | 5.60 | –
11 | Cc1c(/N=C/c2c(O)cc(O)cc2O)c(=O)n(-c2ccccc2)n1C | 6.36 | solubility [2]: Insoluble
12 | Cc1c(/N=C/c2ccccc2/C=N/c2c(C)n(C)n(-c3ccccc3)c2=O)c(=O)n(-c2ccccc2)n1C | 5.50 | –
13 | COc1ccc(/C=N/c2c(C)n(C)n(-c3ccccc3)c2=O)cc1OC | 5.14 | –
14 | Cc1c(/N=C/c2ccc(O)c(O)c2)c(=O)n(-c2ccccc2)n1C | 6.03 | Activity (RAW264.7 [3]): Non-toxic; Activity (RAW264.7 [4]): Non-toxic; Activity (RAW264.7 [5]): Non-toxic; Activity (RAW264.7 [6]): Non-toxic; Activity (RAW264.7 [7]): Dose-dependent effect; inhibition (RAW264.7 [8]): Dose-dependent effect; inhibition (RAW264.7 [9]): Active

Source: ChEMBL document CHEMBL2086279, “Synthesis of novel Schiff base analogues of 4-amino-1,5-dimethyl-2-phenylpyrazol-3-one and their evaluation for antioxidant and anti-inflammatory activity” (Bioorg Med Chem, 2012)
